# This is one part of a sample in which hits are shown more often than they occur.
# Hsp70 act = Hsp70 transcriptional activators, primary screen, cell-based, HeLa, Hsp70 promoter luciferase, luminescence, 10 µM | activation, % at 10 µM | hit rate 0.04% among 200,000 | HeLa Hsp70 promoter luciferase reporter; scaled: vehicle 0, proteasome-inhibitor control 100%;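 active = activation above the mean across all tested compounds plus 3 SD, cutoff set per campaign, cut at about 5.5% in these data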;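 also: 100% = MG132 at 30 µM as the positive control and 0% = DMSO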
# HSF-1 act = HSF-1 activators, primary screen, NIH3T3-HGL cells, MG132 stress, luminescence, single point; activation, % at 9 µM; hit rate 1.7% among 300,000; NIH3T3-HGL HSF-1 luciferase reporter, 8 h; 100% = twice DMSO control signal;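 active = mean replicate activation of at least 50% with a set share of replicates each reaching 50%; inconclusive = only one of those two conditions met; inactive = mean below 50% and too few replicates reaching it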;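 also: 0% = median of the neutral control wells and 100% = twice that signal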
# T cruzi inh = inhibitors of intracellular T. cruzi growth, primary screen, luminescence, NIH3T3 host cells; T. cruzi beta-gal in NIH3T3, 90 h; inhibition, % (concentration not given with the values); hit rate 1.4% among 300,000;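 active = mean inhibition across valid replicates above about 55%, limit read from the data; inconclusive = mean below that limit but half or more replicates reach it; inactive = mean below it, under half of replicates reach it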;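 also: signal also drops with host cell toxicity which is not excluded here; 0% = plate median of DMSO wells and 100% = zero luminescence signal; higher percent means less beta-gal luminescence so fewer parasites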
#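 Material: NIH/3T3 host cells with β-galactosidase reporter T. cruzi; Input: 5,000 host fibroblasts per well; Medium: DMEM, 2% fetal bovine serum; Compound: 50 nL DMSO compound solution per well; Schedule: 3 h host attachment, then at least 90 h co-culture; Detection: luminescent β-galactosidase signal after 60 min lysis.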
# L major viab = Leishmania major promastigote growth inhibition, primary screen; hit rate 9% among 200,000; AID 1063, 2008; inhibition, % at 10 µM; Leishmania major promastigotes, resazurin fluorescence viability; in the data active = inhibition above about 50%;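 also: promastigotes grown with compound for 44 hours at 28 °C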
# HSF1 inhib = HSF1 inhibitors in luciferase reporter cells, primary screen, cell-based, NIH3T3, luminescence; NIH3T3-HGL HSE-luciferase, MG132-induced, luminescence 8 h; active compounds read low; activity change, negative = inhibition, % at 7.5 µM (by protocol); AID 2098, 2009; hit rate 0.77% among 300,000;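 active = more than half of replicate wells show activity change below -50%, luminescence cut by over half; inconclusive = some wells, but at most half, below -50%; inactive = no replicate well below -50%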;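 also: luciferase reports HSF-1 transcriptional activity via heat shock element; 0% = median of DMSO wells and -100% = zero luminescence signal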
# * marks the source's active call; other numbers are inactive results; ? = inconclusive; · = not tested or not shown.
SMILES,Hsp70 act,HSF-1 act,T cruzi inh,L major viab,HSF1 inhib
N#Cc1ccc(OCC(=O)N/N=C2/CC(c3ccccc3)Oc3ccccc32)cc1 (stereo not given),0,?,-6,53*,10
CCn1c(=O)c(CCC(=O)NCC2CCCO2)c(C)c2c(C)nn(-c3ccccc3)c21 (stereo not given),·,-4,-1,·,-1
C=CCOc1ccc(/C=C/C(=O)OCC(=O)NC2CCCCCCC2)cc1,·,-3,-5,·,-5
COc1ccc(C(=O)NC2CCCCC2)cc1S(=O)(=O)N1CCOCC1,·,-23,3,·,-2
Nc1c2c(nc3ccccc13)CSCC2,·,-5,55*,·,-1
O=C(N/N=C/c1cc([N+](=O)[O-])ccc1O)C1CCCCC1,0,-7,-2,97*,-8
Cc1ccc(C)c(OCCOCCN2CCOCC2)c1,0,23,7,92*,0
COc1ccc(/C=N/Nc2ccccn2)c(OC)c1OC,0,33,6,9,5
COc1ccc(/C=C\C(=O)c2c(O)ccc3c(C)cc(=O)oc23)cc1,0,37,-9,100*,13
COc1ccc([N+](=O)[O-])cc1NC(=O)C1CCCN1S(=O)(=O)c1cccs1 (stereo not given),·,1,-10,·,-3
O=[N+]([O-])c1ccc(/C=C2\CCC(C3=CCCC3)=C2N2CCOCC2)cc1,0,61*,-16,0,39
Cc1cc(C)c(S(=O)(=O)c2c(C)cccc2C)c(Cl)n1,0,11,47,100*,-1
CC1(C)CC(=O)C2=C(C1)OC1OC(=O)CC21C (stereo not given),0,-11,-11,-8,-7
Cc1cc(C(=O)Nc2ccc(C)c(S(=O)(=O)N3CCOCC3)c2)c(C)o1,0,8,3,2,3
COCCNC(=O)/C(=C/c1ccccc1Cl)c1ccccc1,0,-5,3,5,3
S=C(Nc1ccccc1)Nc1ccc(Cl)cn1,0,78*,7,41,31
CC(=O)c1ccc(OCC(O)CN2CCN(S(=O)(=O)c3c(C)c(C)cc(C)c3C)CC2)cc1 (stereo not given),·,7,24,·,-4
Cc1ccc(SCCCCN2CCNCC2)cc1,0,12,27,100*,0
COc1ccc(S(=O)(=O)N2CCCCC2)cc1NC(=O)c1ccc([N+](=O)[O-])o1,0,6,55*,90*,-1
COC(=O)COc1ccc(S(=O)(=O)NC2CCCCCC2)cc1,0,4,-26,8,0
Cc1ccc(OCC(=O)N2CCCc3ccccc32)cc1,0,·,9,-3,·
Oc1ccccc1C1=Nc2nc3ccccc3n2C(c2ccccc2)C1 (stereo not given),0,48,16,91*,25
CC1CC1C(=O)N(CCC1=CCCCC1)c1c(N)n(Cc2ccccc2)c(=O)[nH]c1=O (stereo not given),·,-17,1,·,-5
O=C1CCCN1c1ccc(C(=O)N(Cc2nnc(-c3ccc(Cl)cc3)o2)C2CC2)cc1,·,1,5,·,2
O=C(NCc1cccnc1)/C(=C\c1ccc(-c2ccc(Cl)c(Cl)c2)o1)S(=O)(=O)c1ccccc1,0,33,45,100*,26
SMILES,Hsp70 act,HSF-1 act,T cruzi inh,L major viab,HSF1 inhib
COc1ccc(-c2nn(-c3ccccc3)cc2/C=N/NC(N)=S)cc1OC,0,-10,37,80*,-4
CC(=O)Nc1ccc(NC(=O)c2ccc(NS(=O)(=O)c3cc(C(C)(C)C)cc(C)c3C)cc2)cc1,0,110*,-5,52*,65
CCOC(=O)c1sc2nccc(N(C)C)c2c1N=CNOCc1c(F)cccc1Cl,0,19,70*,9,17
COc1cc(C(=O)OCCN2CCOCC2)ccc1O,0,-1,-2,56*,-6
Cc1nc(NC2=NCN(CC3CCCO3)CN2)nc2ccccc12 (stereo not given),0,·,·,1,·
O=C(ONc1ccc(N=NC(=O)c2ccccc2O)cc1)c1ccccc1,0,-18,-10,0,-2
Cc1c(C(=O)Oc2cccc3cccnc23)cccc1[N+](=O)[O-],0,18,0,98*,0
CCCn1c(=O)c(C(=O)NNS(=O)(=O)c2ccc(NC(=O)OC)cc2)c(O)c2ccccc21,·,0,3,·,-5
CNS(=O)(=O)c1cc(N(C)S(=O)(=O)c2ccc(C)cc2)c(C)cc1C,0,39,-6,4,21
COCCN(CCOC)S(=O)(=O)c1ccc(NC(=O)c2cnccn2)cc1,·,10,-4,·,-6
Cc1ccc(OP(=O)(Nc2c(C)n(C)n(-c3ccccc3)c2=O)Oc2ccc(C)cc2)cc1,-1,17,-1,69*,0
COc1cccc(Oc2cn[nH]c2-c2ccc(O)cc2O)c1,0,31,18,75*,10
Oc1ccc2ccccc2c1C=NCc1cn2ccsc2n1,0,2,3,95*,-3
Cc1ccn2c(NC3CCCCC3)c(C)nc2c1,0,5,0,1,-5
CCN(CC)C(=S)Oc1ccc(Cl)cc1Cl,·,-7,-1,·,-6
CC(C)NCCOCCOc1ccc(Cl)cc1Br,0,17,50,95*,9
COc1cc2c(cc1OC)CN(Cc1cc(=O)oc3c(C)c(C)ccc13)CC2,0,58*,7,6,13
CN1CCCN(C(=O)c2ccc(Cl)c(S(=O)(=O)N(C)c3ccccc3)c2)CC1,0,2,36,72*,-2
CC(C)CCNC(=O)c1cc(-c2cccs2)nc2ccccc12,·,16,5,·,11
COc1ccccc1NC(=O)N(Cc1ccccc1)C1=NCC(C)S1 (stereo not given),0,15,0,20,1
Cc1cc(C(=O)CN2C(=O)NC(C)(c3cccc(Br)c3)C2=O)c(C)n1Cc1ccco1 (stereo not given),0,24,28,34,18
CSCCC(NC(=O)c1ccc(Br)cc1)C(=O)O (stereo not given),0,7,-12,80*,2
OC1(c2ccc3ccccc3c2)CCN(Cc2ccccc2)C1 (stereo not given),0,-3,40,94*,-2
COc1ccccc1CNc1ccc([N+](=O)[O-])cc1C,0,55*,13,19,27
CNC(=O)COc1ccc(C=O)cc1OC,0,10,-1,60*,3
Cc1ccc(/C=C2\CCC3=C2OC(N)=C(C#N)C3c2ccc(C)cc2)cc1 (stereo not given),-1,22,9,100*,16

# Screening data as filed in PubChem.
